IC50, inhibition and Activity data for three molecules are collected here from ChEMBL document CHEMBL3621152, “Highly Efficient Synthesis of 1,3-Dihydroxy-2-carboxycarbazole and Its Neuroprotective Effects” (ACS Med Chem Lett, 2015).

Calls of active or inactive are those of the source. No cut-off for these calls is given here.

The target in data set [1] is T1, Amyloid-beta precursor protein (Homo sapiens, UniProt P05067). Briefly: Inhibition of amyloid beta (1 to 42) (unknown origin) aggregation incubated for 48 hrs by Thioflavin-T Abeta aggregation assay. Summed up:
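Aβ42 (10 µM) incubated with compound at the indicated concentrations for 48 h; aggregation measured by thioflavin T assay; curcumin (10 µM) used as positive control.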

The nature of data set [2]: Antioxidant activity assessed as DPPH radical scavenging activity at 0.3 to 100 uM incubated for 30 mins at 37 degC. Type of data set: physicochemical. The conditions noted are these: 0.5 h. The method in brief:
(§1)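 Test compound or trolox incubated with DPPH (50 µM) in MeOH at 37 °C for 30 min at the indicated concentrations; radical scavenging read as absorbance at 517 nm.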

Data set [3] has as its target T1, Amyloid-beta precursor protein. Briefly: Inhibition of amyloid beta oligomerization in human MC65 cells assessed as small AbetaOs formation at 0.3 uM incubated for 48 hrs under tetracycline removal condition by Western blot method. Type of data set: cell-based. The method in brief: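 MC65 cells incubated with compound under -TC conditions for 48 h; culture lysates analyzed by Western blot with 6E10 antibody for Aβ oligomers.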

For data set [4], the system named is MC65. The data set can be described thus: Effect on Abeta40 production in human MC65 cells at 0.1 to 1 uM incubated for 48 hrs under tetracycline removal condition by ELISA method. Type of data set: functional, cell-based. The method in brief: (§2)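 MC65 human neuroblastoma cells, which conditionally express APP C-terminal fragment C99 under tetracycline suppression, treated under -TC conditions for 48 h; Aβ40 and Aβ42 measured in the collected medium by ELISA.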

The test system of data set [5] is MC65. The data set can be described thus: Neuroprotective activity in human MC65 cells assessed as protection against tetracycline removal-induced toxicity at 10 uM incubated for 72 hrs by MTT method. Type of data set: functional, cell-based. The method in brief: (§3)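 Aβ toxicity in MC65 cells (C99 expression induced by tetracycline removal) with compound present at the indicated concentrations under -TC conditions for 72 h; viability read by MTT assay.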

In data set [6] the test system is MC65. Briefly: Neuroprotective activity in human MC65 cells assessed as protection against tetracycline removal-induced toxicity at 0.3 uM incubated for 72 hrs by MTT method. Type of data set: functional, cell-based. Summed up:
as §3

Data set [7] has as its system MC65. The data set can be described thus: Effect on Abeta42 production in human MC65 cells at 0.1 to 1 uM incubated for 48 hrs under tetracycline removal condition by ELISA method. Type of data set: functional, cell-based. The method in brief: as §2
A short description of data set [8]: Antioxidant activity assessed as DPPH radical scavenging activity at 0.3 to 10 uM incubated for 30 mins at 37 degC. The conditions noted are these: 0.5 h. The data set is classed as physicochemical. The method in brief: as §1
For data set [9], the system named is MC65. Briefly: Neuroprotective activity in human MC65 cells assessed as protection against tetracycline removal-induced toxicity UP TO 10 uM incubated for 72 hrs by MTT method. The data set is classed as functional, cell-based. The conditions noted are these: in the assay text read “UP TO 100 uM” for “UP TO 10 uM”. Summed up: as §3

T1 sequence (P05067 whole entry): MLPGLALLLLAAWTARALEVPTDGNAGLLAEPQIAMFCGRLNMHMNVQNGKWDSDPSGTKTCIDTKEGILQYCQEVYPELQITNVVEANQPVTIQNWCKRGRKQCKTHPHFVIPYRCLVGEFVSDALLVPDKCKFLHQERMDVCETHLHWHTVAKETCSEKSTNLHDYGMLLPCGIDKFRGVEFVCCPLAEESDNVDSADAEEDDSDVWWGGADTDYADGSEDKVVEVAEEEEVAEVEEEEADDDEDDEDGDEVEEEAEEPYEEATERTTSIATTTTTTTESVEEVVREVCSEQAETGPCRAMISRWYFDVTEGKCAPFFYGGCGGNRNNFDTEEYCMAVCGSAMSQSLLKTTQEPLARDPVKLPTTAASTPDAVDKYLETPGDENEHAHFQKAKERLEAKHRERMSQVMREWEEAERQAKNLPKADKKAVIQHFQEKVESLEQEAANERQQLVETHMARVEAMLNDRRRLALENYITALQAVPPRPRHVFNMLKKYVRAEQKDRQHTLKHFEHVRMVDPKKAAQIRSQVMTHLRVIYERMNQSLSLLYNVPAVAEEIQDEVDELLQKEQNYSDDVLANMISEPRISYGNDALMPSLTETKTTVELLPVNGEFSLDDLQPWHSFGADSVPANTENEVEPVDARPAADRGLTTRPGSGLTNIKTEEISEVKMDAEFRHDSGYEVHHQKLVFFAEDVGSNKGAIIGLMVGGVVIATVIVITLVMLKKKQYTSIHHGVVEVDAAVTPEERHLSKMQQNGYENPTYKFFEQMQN

The molecule `O=C(O)c1c(O)cc2c([nH]c3ccccc32)c1O` had an IC50 in data set [1] of 15 µM. Also, the inhibition entry in [1] was “Dose-dependent effect”. Also, the result in [2] was Active. For the same molecule, in data set [3], the inhibition entry was “Active”. In addition, the outcome with MC65 [4] and with MC65 [7] was inactive. The result in the data set with MC65 [5] and in the data set with MC65 [6] was Active.

Turning to `Cc1c(C)c2c(c(C)c1O)CCC(C)(C(=O)O)O2` (stereo not given) [TROLOX], the outcome in data set [8] was Active.

Turning to `O=C(O)c1c(O)cccc1O`, the result with MC65 [9] was inactive.
